Experimental data: ChEMBL document CHEMBL2396525, “Synthesis and anti-HCMV activity of 1-[ω-(phenoxy)alkyl]uracil derivatives and analogues thereof” (Bioorg Med Chem, 2013)
The source made the active and inactive calls. The rule behind the calls is not given here.

Experiments:
[1] = Cytotoxicity against HEL assessed as minimum cytotoxic concentration required to cause microscopically detectable alteration in cell morphology; assay type: cell-based; conditions: human, HEL cells
Human alphaherpesvirus 3 [2] = test: Antiviral activity against Varicella-zoster virus OKA; assay type: functional; conditions: strain Oka vaccine
How it was run: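 Confluent cell monolayers were infected with 10 or 100 PFU of VZV in the presence of serial compound dilutions. Plaque formation was recorded once untreated infected controls reached completion. EC50 was the concentration that reduced plaque formation by 50%.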

Human betaherpesvirus 5 [3] = test: Antiviral actiivty against Human herpesvirus 5 AD169 infected in HEL assessed as reduction of virus-induced plaque formation; assay type: functional, organism-based; conditions: Human betaherpesvirus 5, AD169
How it was run: (§1)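 HCMV strains AD-169 and Davis were tested on confluent human embryonic lung fibroblast monolayers infected with 100 PFU in the presence of serial compound concentrations. Plaques were counted once formation was complete in untreated infected controls. EC50 is the concentration that cuts plaque formation by 50%.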

[4] = tested on: Vesicular stomatitis virus; test: Antiviral activity against Vesicular stomatitis virus; assay type: functional, organism-based
[5] = tested on: Mammalian orthoreovirus 1; test: Antiviral activity against Reovirus-1; assay type: functional, organism-based
How it was run: (§2)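 Confluent HEL, Vero, HeLa or MDCK cell cultures were inoculated with 100 CCID50 of virus alongside varying compound concentrations. Cytopathicity was scored when it reached completion in untreated virus controls. EC50 is the concentration that reduces virus-induced cytopathogenicity by 50%.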

Human betaherpesvirus 5 [6] = test: Antiviral actiivty against Human herpesvirus 5 Davis infected in HEL assessed as reduction of virus-induced plaque formation; assay type: functional, organism-based; conditions: Human betaherpesvirus 5, Davis; how it was run: as §1
Human alphaherpesvirus 2 [7] = test: Antiviral activity against Herpes simplex virus type 2 Lyons; assay type: functional, organism-based; how it was run: as §2
Human alphaherpesvirus 1 [8] = test: Antiviral activity against thymidine kinase deficient acyclovir-resistant Herpes simplex virus type 1 KOS; assay type: functional, organism-based
Coxsackievirus B4 = test: Antiviral activity against Coxsackie B4 virus; assay type: functional, organism-based; how it was run: as §2
Human alphaherpesvirus 3 [9] = test: Antiviral activity against Varicella-zoster virus YS; assay type: functional, organism-based
How it was run: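 VZV was assayed by plaque formation. Confluent cell cultures received 10 or 100 PFU with varying compound concentrations, and plaques were recorded once complete in untreated infected controls. EC50 is the concentration that reduces plaque formation by 50%.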

[10] = Cytotoxicity against human CEM cells; assay type: cell-based; conditions: CCRF-CEM (CEM) cells
HEL = test: Cytotoxicity against HEL; assay type: cell-based; conditions: human
Sindbis virus = test: Antiviral activity against Sindbis virus; assay type: functional, organism-based; how it was run: as §2
Influenza A virus [11] = test: Antiviral activity against Influenza virus A virus H1N1; assay type: functional, organism-based
How it was run: (§3)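 The assay was a cell-based cytopathicity inhibition test on confluent monolayers with serial compound dilutions. EC50 was the concentration that reduced virus-induced cytopathicity by 50%.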

Punta Toro virus = test: Antiviral activity against Punta Toro virus; assay type: functional, organism-based; how it was run: as §2
Influenza A virus [12] = test: Antiviral activity against Influenza virus A virus H3N2; assay type: functional, organism-based; how it was run: as §3
[13] = tested on: Human immunodeficiency virus 2; test: Antiviral activity against HIV2 ROD infected in human CEM cells assessed as inhibition of virus-induced giant cell formation after 4 to 5 days; assay type: functional, organism-based; conditions: ISOLATE ROD, CCRF-CEM
How it was run: (§4)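 CEM cells at about 3 × 10^5 cells/mL were infected with 100 CCID50 of HIV per mL, with compound dilutions present. They were incubated 4–5 days at 37 °C in humidified CO2, and syncytia were scored microscopically. EC50 is the concentration that inhibits giant cell formation by 50%.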

Feline coronavirus = test: Antiviral activity against Feline coronavirus; assay type: functional, organism-based
[14] = tested on: Respiratory syncytial virus; test: Antiviral activity against Respiratory syncytial virus Long; assay type: functional, organism-based; how it was run: as §2
[15] = tested on: Human immunodeficiency virus 1; test: Antiviral activity against HIV1 3B infected in human CEM cells assessed as inhibition of virus-induced giant cell formation after 4 to 5 days; assay type: functional, organism-based; conditions: CCRF-CEM; how it was run: as §4
Influenza B virus = test: Antiviral activity against Influenza B virus; assay type: functional, organism-based; how it was run: as §3
Human alphaherpesvirus 1 [16] = test: Antiviral activity against Herpes simplex virus type 1 KOS; assay type: functional, organism-based; how it was run: as §2
Human alphaherpesvirus 2 [17] = test: Antiviral activity against Herpes simplex virus type 2 G; assay type: functional, organism-based; conditions: strain G; how it was run: as §2
Vaccinia virus = test: Antiviral activity against Vaccinia virus Lederle; assay type: functional, organism-based; conditions: Orthopoxvirus vaccinia
Human respirovirus 3 = test: Antiviral activity against Parainfluenza virus 3; assay type: functional, organism-based; how it was run: as §2

Cc1cc(C)cc(OCCCCCn2ccc(=O)[nH]c2=O)c1
MCC [1]: > 100 µM
Activity (Human alphaherpesvirus 3 [2]): inactive
EC50 (Human betaherpesvirus 5 [3]): > 100 µM
Activity [4]: inactive
Activity [5]: inactive
EC50 (Human betaherpesvirus 5 [6]): > 100 µM
Activity (Human alphaherpesvirus 2 [7]): inactive
Activity (Human alphaherpesvirus 1 [8]): inactive
Activity (Coxsackievirus B4): inactive
Activity (Human alphaherpesvirus 3 [9]): inactive
CC50 [10]: 154 µM
CC50 (HEL): > 100 µM
Activity (Sindbis virus): inactive
Activity (Influenza A virus [11]): inactive
Activity (Punta Toro virus): inactive
Activity (Influenza A virus [12]): inactive
Activity [13]: inactive
Activity (Feline coronavirus): inactive
Activity [14]: inactive
EC50 ([15]; Human immunodeficiency virus 1, 3B): 24 µM
Activity (Influenza B virus): inactive
Activity (Human alphaherpesvirus 1 [16]): inactive
Activity (Human alphaherpesvirus 2 [17]): inactive
Activity (Vaccinia virus): inactive
Activity (Human respirovirus 3): inactive

O=c1ccn(CCCCCOc2ccccc2)c(=O)[nH]1
MCC [1]: > 100 µM
Activity (Human alphaherpesvirus 3 [2]): inactive
EC50 (Human betaherpesvirus 5 [3]): > 100 µM
Activity [4]: inactive
Activity [5]: inactive
EC50 (Human betaherpesvirus 5 [6]): > 100 µM
Activity (Human alphaherpesvirus 2 [7]): inactive
Activity (Human alphaherpesvirus 1 [8]): inactive
Activity (Coxsackievirus B4): inactive
Activity (Human alphaherpesvirus 3 [9]): inactive
CC50 (HEL): > 100 µM
Activity (Sindbis virus): inactive
Activity (Influenza A virus [11]): inactive
Activity (Punta Toro virus): inactive
Activity (Influenza A virus [12]): inactive
Activity [13]: inactive
Activity (Feline coronavirus): inactive
Activity [14]: inactive
Activity [15]: inactive
Activity (Influenza B virus): inactive
Activity (Human alphaherpesvirus 1 [16]): inactive
Activity (Human alphaherpesvirus 2 [17]): inactive
Activity (Vaccinia virus): inactive
Activity (Human respirovirus 3): inactive
